Laboratory results reported in publication PMC4401146 (Journal of Cellular and Molecular Medicine, 2008).
No end group written: not given here.

Assays:
Type in all cases: biochemical
[1] = target: PMCA4 (Homo sapiens, UniProt P23634); experiment: PMCA Ca2+-Mg2+-ATPase in human erythrocyte ghosts, coupled enzyme assay
Method in brief: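 Human erythrocyte leaky ghosts were EDTA-washed to strip calmodulin; 0.2–0.4 mg protein per assay. Pyruvate kinase–LDH coupled NADH assay at 37°C in 30 mM imidazole-HCl pH 7.0 with 0.1 mM ouabain, 6 mM MgCl2, 0.5 mM ATP, 0.5 mM EGTA and 4 μg/ml calmodulin. Basal Mg2+-ATPase was subtracted from activity after CaCl2 addition. Ki came from a non-linear fit, saturating substrates; 3–4 measurements over 2–4 days.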

[2] = target: T1, PMCA1 (Oryctolagus cuniculus, UniProt Q00804); experiment: Ca2+-Mg2+-ATPase of rabbit duodenal mucosal PM rich fraction
T1 sequence (Q00804 1-1220): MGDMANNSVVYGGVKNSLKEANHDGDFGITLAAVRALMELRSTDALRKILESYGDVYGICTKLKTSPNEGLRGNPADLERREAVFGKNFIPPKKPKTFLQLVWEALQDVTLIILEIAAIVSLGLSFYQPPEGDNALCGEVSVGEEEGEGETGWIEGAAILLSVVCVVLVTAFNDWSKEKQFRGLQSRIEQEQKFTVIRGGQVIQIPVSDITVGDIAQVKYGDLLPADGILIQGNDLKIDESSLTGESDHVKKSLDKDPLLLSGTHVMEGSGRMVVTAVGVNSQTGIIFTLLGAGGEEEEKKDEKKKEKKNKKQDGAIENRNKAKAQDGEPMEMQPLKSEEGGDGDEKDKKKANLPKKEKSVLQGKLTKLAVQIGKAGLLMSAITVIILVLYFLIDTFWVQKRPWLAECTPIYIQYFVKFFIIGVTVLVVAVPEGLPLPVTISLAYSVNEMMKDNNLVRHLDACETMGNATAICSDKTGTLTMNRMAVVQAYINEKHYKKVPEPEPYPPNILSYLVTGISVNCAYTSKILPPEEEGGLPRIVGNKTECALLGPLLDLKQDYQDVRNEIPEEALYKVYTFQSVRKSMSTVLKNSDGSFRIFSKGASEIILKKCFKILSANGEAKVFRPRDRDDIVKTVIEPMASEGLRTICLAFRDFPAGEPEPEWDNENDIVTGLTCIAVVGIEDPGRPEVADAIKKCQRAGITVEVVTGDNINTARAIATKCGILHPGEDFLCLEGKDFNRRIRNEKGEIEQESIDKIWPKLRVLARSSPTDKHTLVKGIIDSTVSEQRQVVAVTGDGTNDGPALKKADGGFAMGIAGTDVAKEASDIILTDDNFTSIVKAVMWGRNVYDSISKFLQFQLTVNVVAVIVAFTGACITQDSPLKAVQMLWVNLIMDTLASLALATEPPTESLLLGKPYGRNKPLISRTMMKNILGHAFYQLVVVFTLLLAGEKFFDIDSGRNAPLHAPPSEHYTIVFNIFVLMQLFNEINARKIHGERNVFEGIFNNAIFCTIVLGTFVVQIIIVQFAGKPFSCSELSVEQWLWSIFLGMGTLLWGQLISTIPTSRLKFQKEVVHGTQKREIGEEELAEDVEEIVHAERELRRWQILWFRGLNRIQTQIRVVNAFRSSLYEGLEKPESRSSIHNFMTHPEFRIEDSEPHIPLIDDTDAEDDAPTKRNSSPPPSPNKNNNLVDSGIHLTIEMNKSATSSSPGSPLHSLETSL
Method in brief: (§1)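 Sources: a plasma membrane-enriched fraction from rabbit duodenal mucosa, rich in PMCA1 with little PMCA4, and microsomes from baculovirus-infected Sf9 cells expressing PMCA2 or PMCA3. Activity was followed by NADH loss in a coupled assay at 37°C: basal Mg2+-ATPase, then CaCl2 added, difference taken. Each day's mean control activity was 100%. Ki was fitted by non-linear regression; 3–4 measurements over 2–4 days.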

[3] = target: T2, PMCA2 (Homo sapiens, UniProt Q01814); experiment: Ca2+-Mg2+-ATPase of microsomes from overexpressing insect cells sf9
T2 sequence (Q01814 1-1243): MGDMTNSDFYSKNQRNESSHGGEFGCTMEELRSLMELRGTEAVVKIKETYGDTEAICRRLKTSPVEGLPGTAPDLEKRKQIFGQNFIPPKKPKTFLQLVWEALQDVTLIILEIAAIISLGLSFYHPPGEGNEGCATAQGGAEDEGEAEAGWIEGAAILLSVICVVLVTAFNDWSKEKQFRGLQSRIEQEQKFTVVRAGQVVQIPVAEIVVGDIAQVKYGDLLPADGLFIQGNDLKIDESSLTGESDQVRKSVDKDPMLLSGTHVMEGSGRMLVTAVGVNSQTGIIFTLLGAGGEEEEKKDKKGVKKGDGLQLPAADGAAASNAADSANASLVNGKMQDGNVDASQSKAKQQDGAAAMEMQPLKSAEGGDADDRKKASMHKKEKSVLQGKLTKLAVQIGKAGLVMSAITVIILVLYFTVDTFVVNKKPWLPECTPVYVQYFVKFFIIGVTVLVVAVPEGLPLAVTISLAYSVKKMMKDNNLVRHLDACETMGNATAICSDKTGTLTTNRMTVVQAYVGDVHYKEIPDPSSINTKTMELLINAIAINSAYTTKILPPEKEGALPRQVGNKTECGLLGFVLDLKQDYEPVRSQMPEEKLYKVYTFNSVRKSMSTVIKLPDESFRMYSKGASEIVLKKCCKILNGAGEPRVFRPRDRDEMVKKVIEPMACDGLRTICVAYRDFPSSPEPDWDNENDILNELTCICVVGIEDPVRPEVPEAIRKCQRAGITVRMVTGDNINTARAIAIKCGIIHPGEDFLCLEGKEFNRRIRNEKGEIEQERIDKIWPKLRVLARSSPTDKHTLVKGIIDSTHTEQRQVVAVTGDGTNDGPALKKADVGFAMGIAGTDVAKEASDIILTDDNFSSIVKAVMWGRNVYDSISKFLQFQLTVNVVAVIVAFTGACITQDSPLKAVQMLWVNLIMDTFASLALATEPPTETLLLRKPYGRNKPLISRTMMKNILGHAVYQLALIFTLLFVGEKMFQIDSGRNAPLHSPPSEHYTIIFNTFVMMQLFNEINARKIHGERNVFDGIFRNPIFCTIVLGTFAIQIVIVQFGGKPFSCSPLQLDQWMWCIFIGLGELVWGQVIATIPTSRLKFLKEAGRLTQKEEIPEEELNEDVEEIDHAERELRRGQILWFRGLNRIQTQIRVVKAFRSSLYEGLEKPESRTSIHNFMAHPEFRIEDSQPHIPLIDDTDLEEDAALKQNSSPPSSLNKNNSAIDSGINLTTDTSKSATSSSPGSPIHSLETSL
Method in brief: as §1

[4] = target: T3, PMCA3 (Homo sapiens, UniProt Q16720); experiment: as above
T3 sequence (Q16720 1-1220): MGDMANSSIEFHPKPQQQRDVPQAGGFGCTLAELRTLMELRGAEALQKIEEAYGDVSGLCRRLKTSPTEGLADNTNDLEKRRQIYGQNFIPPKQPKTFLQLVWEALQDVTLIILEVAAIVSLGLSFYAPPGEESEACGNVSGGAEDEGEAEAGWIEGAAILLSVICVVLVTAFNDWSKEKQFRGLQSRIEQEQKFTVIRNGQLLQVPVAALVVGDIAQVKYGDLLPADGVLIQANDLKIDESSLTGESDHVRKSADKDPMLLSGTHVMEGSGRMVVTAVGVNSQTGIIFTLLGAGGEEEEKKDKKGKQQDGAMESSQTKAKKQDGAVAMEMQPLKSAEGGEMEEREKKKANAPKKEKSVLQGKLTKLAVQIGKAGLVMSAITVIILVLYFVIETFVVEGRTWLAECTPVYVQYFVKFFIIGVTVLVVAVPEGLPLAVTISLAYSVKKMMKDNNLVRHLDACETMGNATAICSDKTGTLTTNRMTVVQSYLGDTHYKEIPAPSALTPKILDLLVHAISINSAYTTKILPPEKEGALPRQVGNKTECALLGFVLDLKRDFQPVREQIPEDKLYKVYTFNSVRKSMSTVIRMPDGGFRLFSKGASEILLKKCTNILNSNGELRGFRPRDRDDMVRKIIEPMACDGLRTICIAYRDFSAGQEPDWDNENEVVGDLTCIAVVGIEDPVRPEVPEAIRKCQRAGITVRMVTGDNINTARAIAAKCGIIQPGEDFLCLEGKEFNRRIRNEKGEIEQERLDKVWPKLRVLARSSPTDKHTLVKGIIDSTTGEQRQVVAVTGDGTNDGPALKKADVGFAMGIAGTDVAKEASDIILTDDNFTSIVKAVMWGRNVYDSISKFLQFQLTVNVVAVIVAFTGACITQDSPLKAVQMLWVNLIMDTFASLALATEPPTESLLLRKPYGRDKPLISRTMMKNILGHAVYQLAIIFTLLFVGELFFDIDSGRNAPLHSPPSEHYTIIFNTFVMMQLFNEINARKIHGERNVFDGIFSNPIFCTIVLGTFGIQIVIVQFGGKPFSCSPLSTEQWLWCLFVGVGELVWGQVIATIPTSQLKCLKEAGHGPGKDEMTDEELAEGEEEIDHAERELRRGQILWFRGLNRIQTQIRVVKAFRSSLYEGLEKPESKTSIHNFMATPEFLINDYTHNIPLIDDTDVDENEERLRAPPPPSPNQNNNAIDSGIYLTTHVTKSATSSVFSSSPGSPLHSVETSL
Method in brief: as §1

TAWSEVLDLLRRGGGSK-NH2 [caloxin 1c2]
Ki [1]: 2.3 ± 0.3 µM | Ki [2]: 21 ± 6 µM | Ki [3]: 40 ± 10 µM | Ki [4]: 67 ± 8 µM
